We go through 6 compounds from paper PMC3457684 (Science translational medicine, 2012).

Several values for one entry are separate records, joined by “and”; a condition that tells them apart may be missing. Equal values may be shown once. Read-outs that look alike come from different tables or passages of the source.

What is called EC50 is the concentration at which the effect is half-maximal. One may read the fraction unbound as free concentration divided by total concentration. Read a high fraction unbound as much free substance. As usually defined, the ED50 is the midpoint of the dose-response relation.

The subject of series [1] is L. donovani (strain LdBOB) axenic amastigotes overexpressing L. major nitroreductase. Nature of the series: Drug susceptibility of axenic amastigotes overexpressing L. major nitroreductase. It is filed as cell-based, Leishmania donovani. Particulars: for shift in sensitivity, nitroreductase overexpressing vs wildtype: axenic amastigotes; for EC50: read-out: EC50, axenic amastigotes overexpressing nitroreductase.

Series [2] deals with L. donovani (strain LdBOB) promastigotes. Nature of the series: In vitro drug sensitivity assay, promastigotes. It is filed as cell-based, Leishmania donovani. The settings on record: for EC50: Leishmania donovani, 72 h, read-out: L. donovani EC50, Promastigote. An outline of the steps: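 Clonal LdBOB promastigotes were grown at 26 °C in stage-specific medium. Triplicate cultures were seeded at 1 × 10⁵ parasites ml⁻¹ with test compound for 72 h, then given 50 μM resazurin, and fluorescence (ex 528, em 590 nm) was read after 4 h. For isobolograms, mid-log promastigotes received the two metabolites in fixed combinations relative to their respective EC50s. The EC50 of each combination was determined at 72 h (triplicate, mean ± SD) and plotted.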

For series [3], the system named is L. donovani (strain LdBOB) axenic amastigotes. In words: Cytocidal effect on axenic amastigotes. Particulars: drug at 10 times its EC50 (sulfone 36 μM), wash-out and sub-culture without drug. Format: cell-based, Leishmania donovani. An outline of the steps: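 Early-log LdBOB axenic amastigotes (~1 × 10⁶ ml⁻¹), grown at 37 °C in 5% CO₂, were exposed to test compound at 36 μM. At intervals, cell density was counted, and samples were removed, washed and resuspended in fresh drug-free medium. Viability of washed parasites was followed for up to 72 h after drug removal to find the point of irreversible toxicity.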

The nature of series [4]: Plasma protein binding by equilibrium dialysis. The settings on record: mouse. It is filed as in vitro ADME. Background: Equilibrium dialysis compares concentrations on both sides of a semipermeable membrane.
The subject of series [5] is L. donovani (strain LdBOB) axenic amastigotes. Nature of the series: In vitro drug sensitivity assay, axenic amastigotes. The settings on record: Leishmania donovani. It is filed as cell-based. An outline of the steps:
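Clonal LdBOB axenic amastigotes were grown at 37 °C in 5% CO₂ in stage-specific medium and cycled between stages after at most 7 passages. Triplicate cultures were seeded at 1 × 10⁵ parasites ml⁻¹ with test compound for 72 h. Resazurin (50 μM) was added, and fluorescence (ex 528, em 590 nm) was read 4 h later. At least three experiments were run; results are weighted mean plus weighted standard deviation.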

The nature of series [6]: Fexinidazole exposure in mice after acute oral dosing. It is filed as in vivo, BALB/c mice. Particulars: single oral dose of fexinidazole 200 mg kg^−1, mouse blood.
The test system of the next series is L. donovani strain LV9. Nature of the series: In vivo drug sensitivity, mouse model of visceral leishmaniasis. Particulars: oral, once daily for 5 days. Details: species or system BALB/c mice.
The test system of series [7] is intracellular L. donovani (LV9) amastigotes in peritoneal mouse macrophages. Nature of the series: In macrophage drug sensitivity assay. It is filed as cell-based, Leishmania donovani. Particulars: strain LV9, peritoneal mouse macrophages, 72h.
The next series concerns L. donovani. The settings on record: similar in vivo studies; cited from earlier work.
Setting [8] is: 72 h, read-out: L. donovani EC50, Axenic amastigote.
Setting [9] is: read-out: EC50, wildtype axenic amastigotes.

Turning to `Cn1c([N+](=O)[O-])cnc1COc1ccc(S(C)(=O)=O)cc1` [Fexinidazole sulfone, fexinidazole sulfone], the “shift in sensitivity, nitroreductase overexpressing vs wildtype” value in [1] is on record as 19 fold. Also, the EC50 in series [1] was 0.23 ± 0.1 µM; in [2], 4.8 ± 0.1 µM; in [5] (setting [8]), 1.6 ± 0.1 µM; in [5] (setting [9]) it was 4.4 ± 0.1 µM. In [3], the “exposure time after which no viable parasites could be recovered” value is recorded as 30 h. The same compound gave a fraction unbound in series [4] of 0.73. Moreover, the “time blood concentration stays above EC99” value in series [6] was “more than 24 h”.

With `CSc1ccc(OCc2ncc([N+](=O)[O-])n2C)cc1` [Fexinidazole, fexinidazole], in series [1], the “shift in sensitivity, nitroreductase overexpressing vs wildtype” value is 19 fold. Besides, the tolerability in mice result with L. donovani strain LV9 (up to 200 mg kg^−1) is reported as “well tolerated”. In addition, in the series on L. donovani strain LV9 (liver parasite burden day 14), the ED50 was ~12 mg/kg and 11.9 ± 2.3 mg/kg. Further, the EC50 was 5.6 ± 0.2 µM in series [2] and 2.8 ± 0.1 µM in [5] (setting [8]). In addition, the “L. donovani EC50, Amastigote (in macrophages)” value in series [7] is “inactive”. Also, the fraction unbound in [4] was found to be 0.15.

As for `CC1CS(=O)(=O)CCN1/N=C/c1ccc([N+](=O)[O-])o1` (stereo not drawn) [nifurtimox], in [1], the “shift in sensitivity, nitroreductase overexpressing vs wildtype” value is listed as 27 fold and the EC50 was determined as 0.2 ± 0.1 µM. Besides, the EC50 in series [5] (setting [9]) was 5.6 ± 0.2 µM.

On to `Cn1c([N+](=O)[O-])cnc1COc1ccc([S+](C)[O-])cc1` (stereo not drawn) [Fexinidazole sulfoxide, fexinidazole sulfoxide], for which the EC50 is 3.1 ± 0.1 µM in series [2] and 4.5 ± 0.3 µM in series [5] (setting [8]). Also, the “interaction in combination (isobologram)” value in series [2] (fexinidazole sulfoxide plus sulfone, LdBOB promastigotes, 72h) is “additive”. Further, the “exposure time after which no viable parasites could be recovered” value in series [3] is on record as 30 h. Also, the free fraction (fraction unbound) in [4] was 0.86. For the same compound, in series [6], the “time blood concentration stays above EC99” value is listed as 8 h.

For `CCCCCCCCCCCCCCCCOP(=O)([O-])OCC[N+](C)(C)C` [Miltefosine, miltefosine], in series [1], the “shift in sensitivity, nitroreductase overexpressing vs wildtype” value is on record as “no concomitant shift” and the EC50 was found to be 4.9 ± 0.2 µM. For the same compound, in series [2], the EC50 was found to be 6.1 ± 0.3 µM. In the series with L. donovani, the ED50 is 4 mg/kg and the ED90 was 27 mg/kg. In addition, the fraction unbound in series [4] stood at 0.002. In addition, the EC50 in [5] (setting [8]) worked out at 4.4 ± 0.2 µM.

With `O.O.O.O.O.O.O.O.O.O=C([O-])[C@@H]1[O][Sb](=[O])([O][Sb]2(=[O])[O][C@H]([C@H](O)CO)[C@H](O)[C@H](C(=O)[O-])[O]2)[O][C@H]([C@H](O)CO)[C@@H]1O.[Na+].[Na+].[Na+]` (stereo partly drawn) [Pentostam], in the series with L. donovani, the ED50 is 20 mg/kg and the ED90 was 57 mg/kg.
